Measured values: ChEMBL document CHEMBL1125422, “Low molecular weight proteins as carriers for renal drug targeting. Preparation of drug-protein conjugates and drug-spacer derivatives and their catabolism in renal cortex homogenates and lysosomal lysates” (J Med Chem, 1992)
Values joined by “and” are separate entries in the source; they are usually repeats but may differ in a detail not shown here. Equal entries are not always repeated. Square brackets hold non-standard residues; d marks the D form. Peptide text beside a SMILES is read from it. * marks the point of attachment. ξ: configuration not given here. βNA = c1ccc2cc(N*)ccc2c1; Cbz = O=C(OCc1ccccc1)*; ξP = O=C(O)C1CCCN1

Key:
Rattus norvegicus [1] = organism: Rattus norvegicus; test: (§1) Lysozyme-conjugated prodrugs: in vitro stability at pH 7.4; assay type: functional
Method in brief: (§2)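 Conjugate incubated 24 h in pH 5.0 buffer, pH 7.4 buffer, or plasma buffered at pH 7.4. Samples were deproteinized with ACN, MeOH or 2 N HCl, centrifuged, and analyzed by RP-HPLC against an internal standard. Release is % parent drug = parent/(parent + derivative) from IS-normalized peak-area ratios, mean of at least two separate incubations.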

Rattus norvegicus [2] = organism: Rattus norvegicus; test: as §1; assay type: functional; method in brief: as §2; remark: listed apart in the source
Rattus norvegicus [3] = organism: Rattus norvegicus; test: as §1; assay type: functional; method in brief: as §2; remark: listed apart in the source
Rattus norvegicus [4] = organism: Rattus norvegicus; test: (§3) Lysozyme-conjugated prodrugs: in vitro stability at pH 5; assay type: functional; method in brief: as §2
Rattus norvegicus [5] = organism: Rattus norvegicus; test: as §3; assay type: functional; method in brief: as §2; remark: listed apart in the source
Rattus norvegicus [6] = organism: Rattus norvegicus; test: as §1; assay type: functional; method in brief: as §2; remark: listed apart in the source
Rattus norvegicus [7] = organism: Rattus norvegicus; test: as §3; assay type: ADME; method in brief: as §2
Rattus norvegicus [8] = organism: Rattus norvegicus; test: Lysozyme-conjugated prodrugs: in vitro stability in rat cortical homogenate at pH 7.4; assay type: functional
Method in brief: (§4)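 Renal cortices from three male Wistar rats were perfused, pooled, homogenized in 0.3 M sucrose and lysed by 10 freeze–thaw cycles. Conjugate was incubated with 250 μL homogenate in 0.1 M phosphate buffer, pH 5.0 or 7.4, to 1.0 mL for 24 h. Samples were deproteinized and analyzed by HPLC with internal standard. Release is % parent compound, mean of ≥2 incubations.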

Rattus norvegicus [9] = organism: Rattus norvegicus; test: as §1; assay type: functional; method in brief: as §2; remark: listed apart in the source
Rattus norvegicus [10] = organism: Rattus norvegicus; test: Lysozyme-conjugated prodrugs: in vitro stability in rat cortical homogenate at pH 5; assay type: functional; method in brief: as §4
Rattus norvegicus [11] = organism: Rattus norvegicus; test: as §3; assay type: functional; method in brief: as §2; remark: listed apart in the source
Rattus norvegicus [12] = organism: Rattus norvegicus; test: Lysozyme-conjugated prodrugs: in vitro stability in lysosomal lysate at pH 7.4; assay type: functional
Method in brief: (§5)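 Lysosomes isolated from pooled male Wistar rat kidney cortex by differential centrifugation, then lysed by 10 freeze–thaw cycles in liquid N2. 100 μL lysate diluted to 1.0 mL with 0.1 M phosphate buffer, pH 5.0 or 7.4. Samples were deproteinized and analysed by RP-HPLC against an internal standard. Parent drug released after 24 h, as a percentage, mean of ≥2 incubations.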

Rattus norvegicus [13] = organism: Rattus norvegicus; test: Lysozyme-conjugated prodrugs: in vitro stability in lysosomal lysate at pH 5; assay type: functional; method in brief: as §5
Rattus norvegicus [14] = organism: Rattus norvegicus; test: Lysozyme-conjugated prodrugs: in vitro stability in buffered plasma at pH 7.4; assay type: functional; method in brief: as §2

| Compound | Drug release (Rattus norvegicus [7]) | Drug release (Rattus norvegicus [1]) | Drug release (Rattus norvegicus [2]) | Drug release (Rattus norvegicus [3]) | Drug release (Rattus norvegicus [4]) | Drug release (Rattus norvegicus [5]) | Drug release (Rattus norvegicus [6]) | Drug release (Rattus norvegicus [8]) | Drug release (Rattus norvegicus [9]) | Drug release (Rattus norvegicus [10]) | Drug release (Rattus norvegicus [11]) | Drug release (Rattus norvegicus [12]) | Drug release (Rattus norvegicus [13]) | Drug release (Rattus norvegicus [14]) |
| --- | --- | --- | --- | --- | --- | --- | --- | --- | --- | --- | --- | --- | --- | --- |
| COc1ccc2cc(C(C)C(=O)N[C@@H](CC(C)C)C(=O)NCC(=O)NCC(=O)O)ccc2c1 (stereo in doubt; 1c) | < 1% | <1% | <1% | <1% | <1% | <1% | <1% |  |  |  |  |  |  |  |
| COc1ccc2cc(C(C)C(=O)N[C@@H](Cc3ccc(O)cc3)C(=O)NCC(=O)NCC(=O)O)ccc2c1 (stereo in doubt; 1e) | < 1% | <1% | <1% | <1% | <1% | <1% | <1% |  |  |  |  |  |  |  |
| Nc1nc(N)c2nc(-c3ccccc3)c(N)nc2n1 |  |  |  |  |  |  |  | Stable | Stable | Stable | Stable |  |  |  |
| O=C(N[C@@H](Cc1ccccc1)C(=O)O)C1CCCN1C(=O)OCc1ccccc1 (stereo partly specified) (Cbz-[ξP]-Phe-OH) | 0% | 0% |  | 100% | 100% | 100% | 100% |  |  |  |  |  |  |  |
| COc1ccc2cc(C(C)C(=O)NC(CC(C)C)C(=O)O)ccc2c1 (stereo unspecified) | < 1% | <1% | <1% | <1% | <1% | <1% | <1% |  |  |  |  |  |  |  |
| Nc1ccc2ccccc2c1 |  |  |  |  |  |  |  | Stable | Stable | Stable | Stable | Stable | Stable |  |
| COc1ccc2cc(C(C)C(=O)O[C@@H](C)C(=O)O)ccc2c1 (stereo in doubt; 1r) | 0.6% | 1.4% | 13% | 3% | 100% | 100% | 15% |  |  |  |  |  |  |  |
| COc1ccc2cc([C@H](C)C(=O)O)ccc2c1 [NAPROXEN] | 0% | 0% | 0% | 0% | 0% | 0% | 0% | Stable | Stable | Stable | Stable | Stable | Stable | Stable |
| COc1ccc2c(c1)c(CC(=O)O)c(C)n2C(=O)c1ccc(Cl)cc1 |  |  |  |  |  |  |  | Stable | Stable | Stable | Stable |  | Stable | Stable |
| COc1ccc2cc(C(C)C(=O)N[C@@H](Cc3ccc(O)cc3)C(=O)NCC(=O)NCC(=O)O)ccc2c1 (stereo in doubt; 1p) | 0% | 0% |  |  |  | 0% | 0% |  |  |  |  |  |  |  |
| COc1ccc2cc(C(C)C(=O)NC(Cc3ccc(O)cc3)C(=O)O)ccc2c1 (stereo unspecified) | < 1% | <1% | <1% | <1% | <1% | <1% | <1% |  |  |  |  |  |  |  |
| CC(C)C[C@H](NC(=O)c1ccccc1)C(=O)O | 0% | 0% |  |  |  | 0% | 0% |  |  |  |  |  |  |  |
| COc1ccc2cc(C(C)C(=O)O[C@@H](C)C(=O)O)ccc2c1 (stereo in doubt) | 1.1% | 6.9% | 6.8% |  | 2% | 2% |  |  |  |  |  |  |  |  |
| COc1ccc2cc(C(C)C(=O)N[C@@H](Cc3ccc(O)cc3)C(=O)O)ccc2c1 (stereo partly specified) | 0% | 0% |  |  |  | 0% | 0% |  |  |  |  |  |  |  |
| COc1ccc2cc(C(C)C(=O)NCCCC[C@H](N)C(=O)O)ccc2c1 (stereo partly specified) | 0% | 0% | 0% | 0% | 0% | 0% | 0% |  |  |  |  |  |  |  |
| O=C(O)CNC(=O)c1ccccc1 [HIPPURIC ACID] | 0% | 0% |  |  |  | 0% | 0% |  |  |  |  |  |  |  |
| C[C@@H](NC(=O)C(Cc1ccccc1)NC(=O)OCc1ccccc1)C(=O)O (stereo partly specified) | 0% | 0% |  | 100% | 100% | 100% | 100% |  |  |  |  |  |  |  |
| CC(C)C[C@H](N)C(=O)Nc1nc(N)nc2nc(N)c(-c3ccccc3)nc12 | 0% | 0% |  |  |  | 0% | 0% |  |  |  |  |  |  |  |

More lines, main results first:

| Drug release (Rattus norvegicus [7]) | Compound | Drug release (Rattus norvegicus [1]) | Drug release (Rattus norvegicus [2]) | Drug release (Rattus norvegicus [3]) | Drug release (Rattus norvegicus [4]) | Drug release (Rattus norvegicus [5]) | Drug release (Rattus norvegicus [6]) | Drug release (Rattus norvegicus [8]) | Drug release (Rattus norvegicus [9]) | Drug release (Rattus norvegicus [10]) | Drug release (Rattus norvegicus [11]) | Drug release (Rattus norvegicus [12]) | Drug release (Rattus norvegicus [13]) | Drug release (Rattus norvegicus [14]) |
| --- | --- | --- | --- | --- | --- | --- | --- | --- | --- | --- | --- | --- | --- | --- |
| 1% | COc1ccc2cc(C(C)C(=O)OCC(=O)O)ccc2c1 (stereo unspecified) | 2% | 8% | 5% | 45% | 81% | 8% |  |  |  |  |  |  |  |
| 0% | NCC(=O)N[C@@H](Cc1ccccc1)C(=O)Nc1ccc2ccccc2c1 (H-Gly-Phe-βNA) | 0% |  | 100% | 100% | 100% | 100% |  |  |  |  |  |  |  |
| 0% | CC(C)C[C@H](N)C(=O)Nc1ccc2ccccc2c1 | 0% |  | 100% | 100% | 100% | 100% |  |  |  |  |  |  |  |
| 100% and 80% | Cc1cc(NS(=O)(=O)c2ccc(NC(=O)CC3=CC(=O)OC3=O)cc2)no1 | 15% and 7% | 7% | 8% | 84% | 84% | 8% |  |  |  |  |  |  |  |
| 0% | COc1ccc2cc(C(C)C(=O)N[C@@H](CCC(=O)O)C(=O)O)ccc2c1 (stereo partly specified) | 0% |  |  |  | 0% | 0% |  |  |  |  |  |  |  |
| 0% | COc1ccc2c(c1)c(CC(=O)NCCCC[C@H](NC(=O)OCc1ccccc1)C(=O)O)c(C)n2C(=O)c1ccc(Cl)cc1 | 0% |  |  |  | 0% | 0% |  |  |  |  |  |  |  |
| 0% | COc1ccc2c(c1)c(CC(=O)N[C@@H](Cc1ccc(O)cc1)C(=O)O)c(C)n2C(=O)c1ccc(Cl)cc1 | 0% |  |  |  | 0% | 0% |  |  |  |  |  |  |  |
| 0% | COc1ccc2cc(C(C)C(=O)N[C@@H](Cc3c[nH]c4ccccc34)C(=O)O)ccc2c1 (stereo partly specified) | 0% |  |  |  | 0% | 0% |  |  |  |  |  |  |  |
